Measurements collected from several papers.
Compare with care: the assays were run in different laboratories.
Organism: Staphylococcus aureus
Read-out: microbial growth

Compound | method | strain | time | notes | MIC
COc1ccc2c(c1)CCc1c(C(=O)NCCc3nc4cc(C)ccc4[nH]3)n[nH]c1-2 |  |  |  |  | > 128 µg/mL
CC(C)Oc1c(NC(=O)c2ccc(NC(=O)[C@H](CC(N)=O)NC(=O)c3ccc(NC(=O)c4ccc(C#N)cc4)cc3)cc2)ccc(C(=O)O)c1O |  | ATCC29213 |  |  | > 64 µg/mL
NC[C@H]1O[C@H](O[C@H]2[C@H](O)[C@@H](O[C@H]3O[C@H](CO)[C@@H](O)[C@H](N)[C@H]3O)[C@H](N)C[C@@H]2N)[C@H](N)C[C@@H]1O |  | 156 |  | clinical isolate | 12.5 µM
Cc1ccc2nc(-c3ccc(F)cc3)[nH]c2c1 | broth dilution | ATCC29213 MSSA |  |  | 64 µg/mL
O=C(Nc1ccc(F)c(F)c1)c1cc(Cl)ccc1O | broth dilution | ATCC29213 |  |  | 0.44 µg/mL
O=[N+]([O-])c1cnc2ccc(F)cc2c1O |  |  |  |  | > 128 µg/mL
CC1=NN(CNC(=O)c2ccccc2)C(=O)C1=NNn1c(-c2ccccc2)nc2ccccc2c1=O | broth dilution |  | 24 h |  | 51.9 µM
COc1cc2c(Nc3ccc(NC(=O)c4ccccc4)cc3)ncnc2cc1OCCCN1CCOCC1 |  | NCTC8325 |  |  | > 30 µM
Brc1cccc(NCc2ccc(Oc3ccccn3)cc2)c1 |  |  |  |  | > 3.1 µg/mL
O=C(CCc1ccc(O)c(O)c1)NCCCCCCCC[P+](c1ccccc1)(c1ccccc1)c1ccccc1.[Br-] | broth dilution | ATCC43300 MRSA | 18 h |  | > 32 µg/mL
O=C(O)c1cn(C2CC2)c2cc(N3CCNCC3)c(F)cc2c1=O | broth dilution | ATCC11632 | 18 h |  | < 5 µg/mL
CN(C)[C@@H]1C(O)=C(C(N)=O)C(=O)[C@@]2(O)C(O)=C3C(=O)c4c(O)cccc4[C@@](C)(O)[C@H]3C[C@@H]12 | broth dilution | 25923 |  |  | 0.15 µM
CO[C@H]1C[C@@H]2CC[C@@H](C)[C@@](O)(O2)C(=O)C(=O)N2CCCC[C@H]2C(=O)O[C@H]([C@H](C)C[C@@H]2CC[C@@H](OCCO)[C@H](OC)C2)CC(=O)[C@H](C)/C=C(\C)[C@@H](O)[C@@H](OC)C(=O)[C@H](C)C[C@H](C)/C=C/C=C/C=C/1C |  | NCTC8325 |  |  | > 30 µM
C/C=C(\C)c1cc(O)c(C)c(OC(=O)c2c(C)cc(O)c(Cl)c2O)c1 | broth dilution | ATCC29213 |  |  | 8 µg/mL
CC(C)Oc1c(NC(=O)c2ccc(NC(=O)[C@H](CC(N)=O)NC(=O)c3ccc(NC(=O)C(C)Oc4ccc(C#N)cc4)cc3)cc2)ccc(C(=O)Nc2ccc(C(=O)O)cc2)c1O (stereo partly shown) |  | ATCC29213 |  |  | > 64 µg/mL
C=CC1(C)CC(OC(=O)CSc2nc3ccccc3s2)C2(C)C(C)CCC3(CCC(=O)C32)C(C)C1O (stereo not shown) |  |  |  |  | 0.5 µg/mL
CCCCCCC#Cc1cncc(-c2nnc(SCc3ccc([N+](=O)[O-])o3)n2C2CC2)c1 |  | MRSA |  | drug-resistant strain | ≥ 20 µg/mL
C[n+]1c(/C=C/c2ccc(O)cc2)cc(/C=C2\Sc3ccccc3N2CCCN2CCOCC2)c2ccccc21.[I-] | broth dilution | ATCCBAA44 |  |  | 8 µg/mL
COC1/C=C/OC2(C)Oc3c(C)c(O)c4c(O)c(c5c(nc6cc(C)ccn65)c4c3C2=O)NC(=O)/C(C)=C\C=C\C(C)C(O)C(C)C(O)C(C)C(OC(C)=O)C1C (stereo not shown) |  |  |  |  | ≤ 0.06 µg/mL
CN[C@H](CC(C)C)C(=O)N[C@H]1C(=O)N[C@@H](CC(N)=O)C(=O)N[C@H]2C(=O)N[C@H]3C(=O)N[C@H](C(=O)N[C@H](C(=O)O)c4cc(O)cc(O)c4-c4cc3ccc4O)[C@H](O)c3ccc(c(Cl)c3)Oc3cc2cc(c3O[C@@H]2O[C@H](CO)[C@@H](O)[C@H](O)[C@H]2O[C@H]2C[C@](C)(N)[C@H](O)[C@H](C)O2)Oc2ccc(cc2Cl)[C@H]1O | broth dilution | CCARM3090 |  |  | 0.5 µg/mL

Compound | method | strain | time | notes | MIC
O=C(O)CN1C(=O)/C(=C/c2c3ccccc3c(-c3ccc(N(c4ccccc4)c4ccccc4)cc3)c3ccccc23)NC1=S | broth dilution | ATCC6538 |  |  | > 1000 µg/mL
Nc1ncnc2c1c(-c1cnc3[nH]ccc3c1)nn2C1CCCC1 |  | NCTC8325 |  |  | > 30 µM
O=C1NC(=S)S/C1=C\c1ccc(-c2ccc(N(c3ccccc3)c3ccccc3)cc2)c2ccccc12 | broth dilution | ATCC6538 |  |  | 500 µg/mL
CC(=O)Nc1ccc(C(=O)Nc2ccc(C(=O)N[C@@H](CC(N)=O)C(=O)Nc3ccc(C(=O)Nc4ccc(C(=O)Nc5ccc(C(=O)O)cc5)c(O)c4OC(C)C)cc3)cc2)cc1 |  | ATCC29213 |  |  | 64 µg/mL
Cc1cc(Cl)cc2sc(N(CCCn3ccnc3)C(=O)c3ccc[nH]3)nc12 |  | ATCC25923 |  |  | 1.3 µM
Cc1cc(Nc2nc(N[C@@H](C)c3ccc(F)cc3)c(C#N)cc2F)n[nH]1 |  | NCTC8325 |  |  | 30 µM
CC(C)Oc1c(NC(=O)c2ccc(NC(=O)[C@H](CC(N)=O)NC(=O)c3cccc(-c4cccc(C#N)c4)c3)cc2)ccc(C(=O)Nc2ccc(C(=O)O)cc2)c1O |  | ATCC29213 |  |  | > 64 µg/mL
O=C1NC(=S)S/C1=C\c1c2ccccc2c(-c2ccc(N(c3ccccc3)c3ccccc3)cc2)c2ccccc12 | broth dilution | ATCC6538 |  |  | > 1000 µg/mL
O=C(O)c1ccc(Nc2ncc3c(n2)-c2ccc(Cl)cc2C(c2c(F)cccc2F)=NC3)cc1 |  | NCTC8325 |  |  | > 30 µM
CC1(C)S[C@@H]2[C@H](NC(=O)[C@H](N)c3ccccc3)C(=O)N2[C@H]1C(=O)O | broth dilution | CCARM3090 |  |  | 16 µg/mL
CN[C@H](CC(C)C)C(=O)N[C@H]1C(=O)N[C@@H](CC(N)=O)C(=O)N[C@H]2C(=O)N[C@H]3C(=O)N[C@H](C(=O)N[C@H](C(=O)O)c4cc(O)cc(O)c4-c4cc3ccc4O)[C@H](O)c3ccc(c(Cl)c3)Oc3cc2cc(c3O[C@@H]2O[C@H](CO)[C@@H](O)[C@H](O)[C@H]2O[C@H]2C[C@](C)(N)[C@H](O)[C@H](C)O2)Oc2ccc(cc2Cl)[C@H]1O | broth dilution | ATCC25923 |  |  | 0.98 µg/mL
O=C(CCCCCCCC[P+](c1ccccc1)(c1ccccc1)c1ccccc1)Nc1ccc(O)c(O)c1.[Br-] | broth dilution | ATCC43300 MRSA | 18 h |  | > 32 µg/mL
COc1c(C)c(OC(C)=O)c(C)c(OC(C)=O)c1C(=O)/C=C/c1ccccc1 | broth dilution | ATCC25923 |  |  | 5000 µg/mL
Cc1c(CN(C)C(=O)/C=C/c2cnc3c(c2)CC(CCN)C(=O)N3)oc2ccccc12.Cl (stereo not shown) | broth dilution | ATCC29213 |  |  | 0.125 µg/mL
Cc1ccc2nc(-c3ccccc3Cl)[nH]c2c1 | broth dilution | ATCC29213 MSSA |  |  | 64 µg/mL
O=C(Nc1ccc2c(c1)OC(F)(F)O2)c1ccc(Cl)c(C(F)(F)F)c1 |  | NCTC8325 |  |  | 3 µM
c1ccc2[nH]c(-c3ccc4c(c3)OCO4)nc2c1 | broth dilution | ATCC29213 MSSA |  |  | 128 µg/mL
C/C=C(\C)c1cc(OC(=O)c2c(O)c(C)c(O)c(Cl)c2/C(C)=C/C)c(C)c(O)c1C(=O)O | broth dilution | 16162 |  |  | 32 µg/mL
C[C@@H]1[C@H](O)[C@@H](C)/C=C/C=C/C=C/C=C/C=C/C=C/C=C/[C@H](O[C@@H]2O[C@H](C)[C@@H](O)[C@H](N)[C@@H]2O)C[C@@H]2O[C@](O)(C[C@@H](O)C[C@@H](O)[C@H](O)CC[C@@H](O)C[C@@H](O)CC(=O)O[C@H]1C)C[C@H](O)[C@H]2C(=O)O | broth dilution | MB2865 |  |  | > 128 µg/mL
Clc1ccc(-c2nc3ccccc3[nH]2)cc1 | broth dilution | ATCC29213 MSSA |  |  | 64 µg/mL

Compound | method | strain | time | notes | MIC
CCn1cc(C(=O)O)c(=O)c2cc(F)c(N3CCNCC3)cc21 | broth dilution | ATCC6538 |  |  | 2 µM
CC(=O)NC[C@H]1CN(c2ccc(N3CCOCC3)c(F)c2)C(=O)O1 |  |  |  | clinical isolate | 1.56 µg/mL
c1ccc2c(-c3nc4ccccc4[nH]3)c3ccccc3cc2c1 | broth dilution | ATCC29213 MSSA |  |  | 32 µg/mL
CC(C)Oc1c(NC(=O)c2ccc(NC(=O)[C@H](CC(N)=O)NC(=O)c3ccc(NC(=O)c4ccc(NC(=O)c5ccc([N+](=O)[O-])cc5)cc4)cc3)cc2)ccc(C(=O)Nc2ccc(C(=O)O)cc2)c1O |  | ATCC29213 |  |  | > 64 µg/mL
Cc1nc(N)sc1-c1ccnc(Nc2ccc(N3CCOCC3)cc2)n1 |  | NCTC8325 |  |  | > 30 µM
NCCCC[C@H](N)C(=O)Nc1ccc(-n2nc(C(F)(F)F)cc2-c2ccc3c(ccc4ccccc43)c2)cc1 | broth dilution | ATCC29213 | 24 h |  | 4 µg/mL
CC(C)Oc1c(NC(=O)c2ccc(NC(=O)[C@H](CC(N)=O)NC(=O)c3ccc(NC(=O)c4ccc(C#N)cc4)cc3)cc2)ccc(C(=O)N[C@@H]2CONC2=O)c1O |  | ATCC29213 |  |  | > 64 µg/mL
COC(=O)c1cc(Sc2ccc(NC(=O)Nc3ccc(Cl)c(C(F)(F)F)c3)cc2)ccn1 |  | NCTC8325 | 24 h |  | 3 µM
O=C(O)CN1C(=O)/C(=C/c2c3ccccc3c(-c3ccc(N(c4ccccc4)c4ccccc4)cc3)c3ccccc23)SC1=S | broth dilution | ATCC25923 |  |  | > 1000 µg/mL
NC[C@@H]1O[C@H](O[C@H]2[C@@H](O)[C@H](O[C@@H]3[C@@H](O)[C@H](N)C[C@H](N)[C@H]3O[C@H]3O[C@H](CN)[C@@H](O)[C@H](O)[C@H]3N)O[C@@H]2CO)[C@H](N)[C@@H](O)[C@@H]1O |  | NEWMAN |  |  | 5 to 10 µg/mL
CN(C)c1ccc(-c2nc3ccccc3[nH]2)cc1 | broth dilution | ATCC29213 MSSA |  |  | 64 µg/mL
CC1=NN(CNc2c(O)c(S(=O)(=O)O)cc3ccccc23)C(=O)C1=NNn1c(-c2ccccc2)nc2ccccc2c1=O | broth dilution |  | 24 h |  | 83.7 µM
O=[N+]([O-])c1ccc(-c2nc3ccccc3n2Cc2ccccc2)cc1 | broth dilution | ATCC29213 MSSA |  |  | 4 µg/mL
CCCCCCCCCC(=O)Oc1c(C)c(O)c(C(=O)/C=C/c2ccccc2)c(OC)c1C | broth dilution | ATCC25923 |  |  | > 5000 µg/mL
C/C=C(\C)c1cc(OC(=O)c2c(C)c(Cl)c(O)c(Cl)c2O)c(C)c(O)c1C(=O)O | broth dilution | ATCC29213 |  |  | 64 µg/mL
COc1ccc(-c2nc3ccc(C)cc3[nH]2)cc1O | broth dilution | ATCC29213 MSSA |  |  | 64 µg/mL
Cc1cc(C)n(C(=O)c2ccc(-n3c(C)ccc3C)cc2)n1 | broth dilution | ATCC11632 | 18 h |  | 125 µg/mL
Brc1ccc(NCc2ccc(Oc3ccccn3)cc2)cc1 |  |  |  |  | > 6.2 µg/mL
